Measured values from publication PMC5197073 (Theranostics, 2017).

What was measured:
[1] = test system: C38 tumors; assay: Microvessel areas; assay type: in vivo, mouse; details: C38 model, 100 mg/kg p.o. for two weeks; P<0.03
[2] = Intratumoral drug concentration and distribution by MALDI-MSI in C26 tumors; assay type: in vivo, mouse; details: for intratumoral drug distribution (MALDI-MSI): C26 tumors, 100 mg/kg p.o. for two weeks
[3] = test system: desmin; assay: Pericyte desmin expression in C26 tumors; assay type: in vivo, mouse; details: C26 model, 100 mg/kg p.o. for two weeks; sunitinib P=0.0135, motesanib P<0.05
[4] = test system: C38 mouse colorectal carcinoma; assay: In vivo growth inhibition of s.c. C38 tumors; details: C57Bl/6 mice, 100 mg/kg p.o. 5 times a week for two weeks; vs vehicle; P=0.0048
Method in brief: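 C38 fragments, kept by serial s.c. passage, cut into 5×5×5 mm cubes and implanted into the backs of anaesthetised 8-week-old female C57Bl/6 mice. Dosing started on day 13, once daily by feeding tube, 5 days/week. Vehicle was 2% carboxymethylcellulose with 2 mg/mL methyl-4-hydroxybenzoate, also given to controls. Calipers were used three times weekly, with volume = length × width² × π/6.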

[5] = Intratumoral drug concentration and distribution by MALDI-MSI in C38 tumors; assay type: in vivo, mouse; details: 100 mg/kg p.o. for two weeks
[6] = test system: C26 tumors; assay: Intratumoral hypoxia; assay type: in vivo, mouse; details: C26 model, 100 mg/kg p.o. for two weeks; P=0.0152
[7] = test system: PDGFRβ; details: ref [18]; cited from earlier work
[8] = test system: C38 mouse colorectal carcinoma; details: C57Bl/6 mice; previously published study; ref [38]; cited from earlier work

Structure (SMILES) | intratumoral microvessel areas (antivascular/antiangiogenic effect) [1] | intratumoral drug distribution (MALDI-MSI) [2] | pericyte desmin expression [3] | C38 tumor growth inhibition [4] | intratumoral drug distribution (MALDI-MSI) [5] | rank of intratumoral concentration among the five RTKIs ([2]; mouse, in vivo, po, 100 mg/kg) | intratumoral hypoxia [6] | IC50 value against PDGFRβ, rank among the tested RTKIs [7] | C38 tumor burdens [8] | intratumoral drug concentration vs untreated controls ([5]; P=0.0006) | intratumoral vatalanib concentration ([5]; C57Bl/6 mice, P=0.0025 vs C26)
CC1(C)CNc2cc(NC(=O)c3cccnc3NCc3ccncc3)ccc21 [motesanib] | no significant | inhomogeneous | significantly decreased | no significant tumor growth inhibitory | trace-level |  |  |  |  |  | 
Cc1ccc(Nc2nccc(N(C)c3ccc4c(C)n(C)nc4c3)n2)cc1S(N)(=O)=O [pazopanib] | no significant | inhomogeneous |  | no significant tumor growth inhibitory | trace-level |  |  |  |  |  | 
CNC(=O)c1cc(Oc2ccc(NC(=O)Nc3ccc(Cl)c(C(F)(F)F)c3)cc2)ccn1 [sorafenib] | no significant | Only traces |  | no significant tumor growth inhibitory | trace-level |  |  |  |  |  | 
CCN(CC)CCNC(=O)c1c(C)[nH]c(/C=C2\C(=O)Nc3ccc(F)cc32)c1C [sunitinib] | significant | homogeneously distributed | suppressed | significant antitumor | well-distributed | highest values | significantly increased | lowest IC50 value |  |  | 
Clc1ccc(Nc2nnc(Cc3ccncc3)c3ccccc23)cc1 [vatalanib] | significant decrease | Only traces |  | robust and significant growth-inhibitory effect | well-distributed |  |  |  | significantly decreased | significantly higher | 0.116 µmol/mL
